Most compounds without a hit are left out; they make up all but 6.6% or so of the library.
tolC growth inh = growth inhibitors of E. coli BW25113 tolC mutant; OD615; growth inhibition, % at 10 µM (by protocol); actives 2.2% (n = 65,000);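 active = growth inhibition at or above a cutoff equal to the mean over every tested compound plus 3 SD, cut at about 60% in these data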;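 note: growth measured after 20 h incubation at 37 °C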
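signal = optical density read at 615 nm | test system = E. coli ΔtolC::kan strain BW25113 | timing = 20 h compound exposure of bacteria at 37 °C | buffer or medium = LB medium plus 50 µg/mL kanamycin | compound dosing = 10 µM final, single dose | evaluation = % inhibition of E. coli growth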
PostGolgi ctrl = inhibits growth of the yeast control strain; actives 5% (n = 98,000); inhibition, % at 10 µM; efflux-deficient yeast background strain, growth absorbance A615, 16 h
Her2 expr inh = Her2 kinase expression inhibition; P04626; SKBR-3 HER2 protein level, AlphaScreen, 18-24 h; hits give low values; HER2 level % of control, % at 10 µM; actives 0.69% (n = 65,000); AID 645;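 active = HER2 level under 5% of the carrier-only control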;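 note: 100% = DMSO carrier and 0% = 500 nM PU-H71 HSP90 inhibitor; lower value means stronger loss of Her2 protein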
Target sequence (P04626 whole entry, looked up): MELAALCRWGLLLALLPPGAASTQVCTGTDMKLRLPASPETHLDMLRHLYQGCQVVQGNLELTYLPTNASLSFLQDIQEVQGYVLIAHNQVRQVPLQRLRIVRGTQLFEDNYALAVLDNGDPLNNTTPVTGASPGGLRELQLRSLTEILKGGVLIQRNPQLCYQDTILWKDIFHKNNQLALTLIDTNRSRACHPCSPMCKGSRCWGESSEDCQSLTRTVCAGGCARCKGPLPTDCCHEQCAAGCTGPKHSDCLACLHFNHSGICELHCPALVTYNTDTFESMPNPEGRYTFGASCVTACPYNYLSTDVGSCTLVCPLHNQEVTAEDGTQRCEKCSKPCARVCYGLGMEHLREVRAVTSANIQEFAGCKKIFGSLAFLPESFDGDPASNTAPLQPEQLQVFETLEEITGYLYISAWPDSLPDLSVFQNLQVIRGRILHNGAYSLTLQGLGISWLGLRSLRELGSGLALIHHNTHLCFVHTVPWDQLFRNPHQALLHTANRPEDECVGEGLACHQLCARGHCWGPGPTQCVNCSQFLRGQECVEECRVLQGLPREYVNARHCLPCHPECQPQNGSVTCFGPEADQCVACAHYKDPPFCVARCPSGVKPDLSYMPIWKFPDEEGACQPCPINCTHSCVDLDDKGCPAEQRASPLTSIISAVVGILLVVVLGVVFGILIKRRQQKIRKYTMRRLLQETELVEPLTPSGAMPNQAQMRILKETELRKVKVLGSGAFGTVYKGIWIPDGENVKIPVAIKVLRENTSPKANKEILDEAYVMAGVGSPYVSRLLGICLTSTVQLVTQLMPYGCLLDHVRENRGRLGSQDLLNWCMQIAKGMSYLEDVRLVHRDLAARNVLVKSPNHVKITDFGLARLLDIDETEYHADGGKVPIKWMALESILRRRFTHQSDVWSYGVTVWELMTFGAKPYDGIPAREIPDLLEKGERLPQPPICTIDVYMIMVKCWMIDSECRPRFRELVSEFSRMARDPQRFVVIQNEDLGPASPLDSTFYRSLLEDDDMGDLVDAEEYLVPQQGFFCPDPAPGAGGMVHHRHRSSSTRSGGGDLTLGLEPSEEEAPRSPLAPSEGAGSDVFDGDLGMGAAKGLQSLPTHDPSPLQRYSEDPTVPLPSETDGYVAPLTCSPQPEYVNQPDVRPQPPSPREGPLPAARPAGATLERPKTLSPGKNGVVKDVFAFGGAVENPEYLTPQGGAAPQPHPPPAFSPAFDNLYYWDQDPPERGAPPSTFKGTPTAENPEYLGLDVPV
PostGolgi yeast = growth inhibition of a yeast mutant, post-Golgi transport screen; post-Golgi transport phenotypic cell assay; AID 739; actives 0.9% (n = 98,000); inhibition, % at 10 µM;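 note: yeast cells grown in 1536-well plates; yeast grown about 18 h at 30C before absorbance read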
Ecoli WT expand = blocks growth of wild type E. coli BW25113; growth inhibition, % at 100 µM; OD600 absorbance; AID 710; actives 0.15% (n = 98,000);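 active = growth inhibition above about 50% at one test dose, limit read from the data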;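 note: growth measured after 20 h incubation at 37 °C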
* hit, by the source's call; x = no result given. Cut-off read from the data, not from the text of the source, unless noted: active = inhibition above about 30%; inactive = the rest.

SMILES	tolC growth inh	PostGolgi ctrl	Her2 expr inh	PostGolgi yeast	Ecoli WT expand
O=C(O)CP(=O)(O)c1ccc(Cl)cc1	-17.9	-6.5	102.2	14.2	5.0
Nc1c(C(=O)NC2CCCC2)c2nc3ccccc3nc2n1CC1CCCO1 (centres undefined)	14.9	62.2*	-28.5*	-1.6	-8.0
CN1/C(=C\C=C\C2=[N+](C)c3ccc4ccccc4c3C2(C)C)C(C)(C)c2ccccc21	x	99.9*	x	101.3*	84.0*
CCCCOc1ccc(CN2CCN(CCO)CC2)cc1	-18.6	8.4	109.0	5.3	7.0
Fc1ccc2c(c1)nnn2C1CCN(Cc2nnnn2CCc2ccccc2)CC1	5.7	-8.2	83.9	4.0	-1.0
COc1ccccc1N1CCN(Cc2ccc(Br)s2)CC1	37.3	4.0	98.6	-5.4	9.0
CN1C2CCC1CC(OC(=O)c1cc(Cl)cc(Cl)c1)C2 (centres undefined)	x	-5.1	x	21.4	5.0
O=C(c1cc(-c2ccc(Cl)cc2)n(-c2ccc(Cl)cc2Cl)n1)N1CCOCC1	x	33.4*	x	6.1	-1.0
O=C1C(=O)c2ccccc2-c2ccccc21	x	37.9*	x	6.7	30.0
CCCCN1C(=O)NC(=O)C2(Cc3c(nc4c(C)cccn4c3=O)N3CCc4ccccc4C32)C1=O (centres undefined)	97.9*	39.4*	1.2*	1.0	-7.0
C1=C(CCNCc2ccccc2)CCCC1	x	8.1	x	-5.6	94.0*
Fc1ccc(C2=CCN(C(c3cccs3)c3nnnn3CCc3ccccc3)CC2)cc1 (centres undefined)	x	43.1*	x	4.3	-10.0
CCC(=NCc1ccco1)c1c(O)n(C2CCCCC2)c(=O)[nH]c1=O	14.8	45.4*	272.3	15.1	-6.0
CCC(=Nc1ccc(OC)cc1OC)c1c(O)n(C2CCCCC2)c(=O)[nH]c1=O	76.9*	48.3*	85.5	71.4*	0.0
O=C(Cc1ccccc1)OCCN1CCCCC1	-19.9	6.4	89.0	8.0	2.0
Clc1ccc(COC(Cn2ccnc2)c2ccc(Cl)cc2Cl)cc1 (centres undefined)	100.0*	x	-15.3*	x	x
CC(=O)OC1C2CCCC1C(N1CCCC1)CC2 (centres undefined)	-15.1	4.8	109.4	-2.5	5.0
C=CCn1c(O)c(C(CC)=NCCC2=CCCCC2)c(=O)[nH]c1=O	x	38.2*	x	3.5	4.0
Cc1ccc(N2C(=O)NC(=O)/C(=C/c3ccc(OC(=O)c4cccs4)cc3)C2=O)cc1	x	32.0*	x	0.8	2.0
ClCCNc1nc2ccc(Cl)cc2[nH]1	x	12.1	x	6.9	54.0*
CCCCn1c(O)c(C(CC)=NCc2ccc3c(c2)OCO3)c(=O)[nH]c1=O	13.9	54.6*	100.6	4.5	5.0
Cc1cccc(CN(C)C)c1OC(=O)N(C)C	-14.3	-9.8	91.2	-12.6	-1.0
C[N+]12CCC(CC1)C(C(O)(c1ccccc1)c1cccs1)C2 (centres undefined)	x	5.7	x	-11.9	2.0
C(#CCN1CCOCC1)COCc1ccccc1	2.3	-1.7	113.0	5.5	-1.0
Cc1ccc2c(c1)CC1(CN2C)C(=O)NC(=O)N(C(C)C)C1=O (centres undefined)	-13.3	8.3	86.2	-0.2	-8.0
SMILES	tolC growth inh	PostGolgi ctrl	Her2 expr inh	PostGolgi yeast	Ecoli WT expand
O=C(c1sc2ccccc2c1Cl)N1CCC2(CC1)OCCO2	16.5	46.3*	116.1	3.7	5.0
O=S(=O)(c1ccc(Cl)cc1)N1CN2CCN(C2)C1	-18.4	18.7	110.0	-7.4	0.0
O=c1[nH]c(=S)n(Cc2ccco2)c(O)c1C=NCc1cccs1	x	35.8*	x	7.9	4.0
COc1ccccc1OCCCn1cc(C(=O)c2ccco2)c2ccccc21	52.9	48.9*	81.8	-8.3	-35.0
OCc1cnc[nH]1	-18.3	x	116.0	x	x
Fc1ccc(CCNCc2ccccc2Cl)cc1	x	6.4	x	-2.5	14.0
N#Cc1ccccc1Cn1cc(C(=O)c2cccs2)c2ccccc21	3.6	-1.9	103.0	56.8*	-8.0
C=CCn1c(O)c(C(CC)=NCc2cc(OC)cc(OC)c2)c(=O)[nH]c1=O	24.4	34.2*	90.7	0.5	5.0
O=C(Cc1ccccc1)Oc1cccc(N2C(=O)CCC2=O)c1	-19.5	32.8*	61.7	2.7	4.0
CC(C)N1CCC2(CC1)NC(CO)(CO)CO2	-7.2	14.5	97.8	1.9	2.0
CCN(c1ccc(C(O)(C(=O)OC)C(F)(F)F)cc1)S(=O)(=O)c1ccc(C)cc1 (centres undefined)	x	35.4*	x	-2.0	1.0
O=c1[nH]c(=O)n(Cc2ccco2)c(O)c1C=NCc1cccs1	-12.7	-4.6	80.0	0.9	6.0
CCC(C)(C)n1nnnc1C(c1cccs1)N1CC=C(c2ccc(F)cc2)CC1 (centres undefined)	14.8	40.9*	84.1	4.2	-11.0
C=CCn1c(O)c(C(CC)=NCCCO)c(=O)[nH]c1=O	-1.1	10.5	140.3	4.8	-4.0
O=P(O)(O)C#Cc1ccccc1	-4.3	-7.0	85.7	-3.1	-6.0
Cc1nc2ccccc2n1C1CCN(Cc2nnnn2CCc2ccccc2)CC1	9.6	39.5*	89.5	0.7	-6.0
O=C(Nc1cccnc1)c1c(O)c2c(n(Cc3ccccc3)c1=O)CCCC2	36.2	38.5*	16.9	-1.1	-7.0
CCC1(c2ccccc2)C(=O)N(COC)C(=O)N(COC)C1=O	-5.6	-12.4	66.2	1.3	-5.0
COc1ncccc1C(=O)NCC(CC(=O)O)c1ccccc1 (centres undefined)	-8.3	9.4	118.3	-3.6	-12.0
Cn1c(O)c(C=NC2CC(C)(C)NC(C)(C)C2)c(=O)n(C)c1=O	-1.2	9.1	110.9	2.8	1.0
COc1ccc(S(=O)(=O)NC(CC(=O)N2CCC3(CC2)OCCO3)C(C)C)cc1 (centres undefined)	x	5.7	x	-5.4	-6.0
Cc1ccc2c(c1)CC1(CN2C)C(=O)NC(=O)N(CCC2=CCCCC2)C1=O (centres undefined)	29.5	40.5*	82.2	10.7	-6.0
Cc1ccc(C2C(S(C)(=O)=O)=C(O)C(=O)N2c2ccccc2)cc1 (centres undefined) (tested in a mixture with another compound)	74.9*	13.8	126.3	0.2	4.0
CN1CCc2nc3sc(C(=O)NC(C)(C)C)c(N)c3cc2C1	x	68.3*	x	96.3*	0.0
O=c1cccc2n1CC1CC2CN(S(=O)(=O)c2ccccc2)C1 (centres undefined)	x	2.5	x	43.1*	4.0
SMILES	tolC growth inh	PostGolgi ctrl	Her2 expr inh	PostGolgi yeast	Ecoli WT expand
CCOC(=O)c1c(C)n(Cc2ccco2)c2c1cc(O)c1ccccc12	x	11.0	x	4.9	-5.0
CCCCCCOc1ccc(CN2CCN(CCO)CC2)cc1	8.8	31.4*	72.8	89.1*	13.0
CCOC(=O)c1ccc(NC(=O)c2c(O)[nH]c(=O)[nH]c2=O)cc1	-19.5	7.4	79.4	-2.1	-1.0
CC(=NCc1ccco1)c1c(O)n(Cc2ccccc2)c(=O)[nH]c1=O	25.0	22.0	113.6	11.1	-9.0
CCN1CCN(C(=O)COc2ccc3c(c2)C(=O)CC2(CCN(C(C)=O)CC2)O3)CC1	x	5.5	x	0.3	-4.0
Clc1ccc(CSC(Cn2ccnc2)c2ccc(Cl)cc2Cl)cc1 (centres undefined)	9.8	x	82.2	x	x
